Activity calls are given as the source filed them. No cut-off for these calls is given here. *1 amine or outer side, *2 acyl side, *3 side chain or, on linkers, in order; H or OH if unused. Where a SMILES comes first, the peptide text is derived from it. [ ]: non-standard residue; d: D form. dGly(6-heptenyl) = C=CCCCCC[C@@H](N)C(=O)O; Ala(5-hexenyl) = C=CCCCCC[C@H](N)C(=O)O; Gly(octyl) = CCCCCCCC[C@H](N)C(=O)O; X1 = CCCCCCC[C@H](N[*:1])C(=O)[*:2]
Tests used:
Mus musculus [1] = test: Effect on triglyceride level in C57/BL6 mouse at 60 mg/kg, sc after 1 hr; assay type: functional, organism-based; design: dose 60 mg/kg; settings: C57Bl/6
Procedure, shortened: (§1)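 Male C57Bl/6 mice (≥12 weeks, chow-fed) given peptide subcutaneously in 50 mM mannitol/PBS vehicle. Serum was collected by cardiac puncture at 1 or 3 h, clotted 1 h at room temperature and spun at 10,000g. Serum triglyceride was measured by enzymatic colorimetric assay, with 3–5 animals per dose and time point.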

[2] = biological target: Lipoprotein lipase (Bos taurus) (UniProt P11151); test: Inhibition of Lipoprotein lipase in vitro
Mus musculus [3] = test: Effect on triglyceride level in C57/BL6 mouse at 20 mg/kg, sc after 3 hrs; assay type: functional, organism-based; design: dose 20 mg/kg; settings: C57Bl/6; procedure, shortened: as §1
Plasma [4] = test: Induction of pre-beta HDL formation in human plasma after 2 hrs by ELISA; assay type: functional, cell-free
Procedure, shortened: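 Increasing peptide concentrations were incubated with normal human plasma at 37 °C for 2 h. Pre-β HDL was quantified by a commercial human pre-β HDL ELISA.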

Mus musculus [5] = test: Effect on triglyceride level in C57/BL6 mouse at 20 mg/kg, sc after 1 hr; assay type: functional, organism-based; design: dose 20 mg/kg; settings: C57Bl/6; procedure, shortened: as §1
Plasma [6] = test: Induction of pre-beta HDL formation in human plasma at 0.5 mg/ml after 2 hrs by FPLC; assay type: functional, cell-free
Procedure, shortened: (§2)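 Peptide was added to C57Bl/6 mouse plasma (final 0.25 mg/ml) or human plasma (final 0.5 mg/ml) and incubated at 37 °C. Lipoproteins were fractionated by Superose 6 FPLC in PBS pH 7.4 with 1 mM EDTA. Cholesterol was measured by enzymatic colorimetry and peptide by LC–MS against an internal standard.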

Plasma [7] = test: Induction of pre-beta HDL formation in mouse plasma after 2 hrs by ELISA; assay type: functional, cell-free
Mus musculus [8] = test: Induction of hypertriglyceridemia in C57/BL6 mouse at 30 mg/kg, sc by FPLC; assay type: functional, organism-based; design: dose 30 mg/kg; settings: C57Bl/6
Procedure, shortened: (§3)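 Male C57Bl/6 mice (≥12 weeks, chow-fed) dosed subcutaneously with peptide in vehicle (50 mM mannitol in PBS); serum collected by cardiac puncture at time points post-dose. Serum was pooled (three animals per pool), given protease and lipase inhibitors, filtered, and fractionated by Superose 6 FPLC in PBS pH 7.4 with 1 mM EDTA at 0.2 ml/min. Cholesterol and triglyceride in fractions were measured by enzymatic colorimetry.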

Mus musculus [9] = organism: Mus musculus; test: Induction of pre-beta HDL formation in C57/BL6 mouse plasma at 0.25 mg/ml after 2 hrs by FPLC; assay type: functional; settings: C57Bl/6; procedure, shortened: as §2
Mus musculus [10] = test: Effect on TG content of HDL in C57/BL6 mouse at 100 mg/kg, sc after 24 hrs by FPLC; assay type: functional, organism-based; design: dose 100 mg/kg; settings: C57Bl/6; procedure, shortened: as §3
Mus musculus [11] = test: Increase in VLDL triglyceride level in C57/BL6 mouse at 100 mg/kg, sc by FPLC; assay type: functional, organism-based; design: dose 100 mg/kg; settings: C57Bl/6; procedure, shortened: as §3
Mus musculus [12] = test: Induction of pre-beta HDL formation in apoe deficient mouse assessed as increase in circulating pre-beta HDL at 60 mg/kg, sc after 2 hrs by FPLC; assay type: functional, organism-based; design: dose 60 mg/kg; settings: TDE = time-dependent effect
Mus musculus [13] = test: Increase in VLDL cholesterol level in C57/BL6 mouse at 100 mg/kg, sc by FPLC; assay type: functional, organism-based; design: dose 100 mg/kg; settings: C57Bl/6; procedure, shortened: as §3
Mus musculus [14] = test: Increase in VLDL triglyceride level in C57/BL6 mouse at 30 mg/kg, sc by FPLC; assay type: functional, organism-based; design: dose 30 mg/kg; settings: C57Bl/6; procedure, shortened: as §3
[15] = biological target: Phospholipid-transporting ATPase ABCA1 (Mus musculus) (UniProt P41233); test: Induction of ABCA1-mediated [3H]cholesterol efflux in mouse J774 macrophages; settings: TDE = time-dependent effect
Sequence of Phospholipid-transporting ATPase ABCA1 (Mus musculus) (P41233 whole entry): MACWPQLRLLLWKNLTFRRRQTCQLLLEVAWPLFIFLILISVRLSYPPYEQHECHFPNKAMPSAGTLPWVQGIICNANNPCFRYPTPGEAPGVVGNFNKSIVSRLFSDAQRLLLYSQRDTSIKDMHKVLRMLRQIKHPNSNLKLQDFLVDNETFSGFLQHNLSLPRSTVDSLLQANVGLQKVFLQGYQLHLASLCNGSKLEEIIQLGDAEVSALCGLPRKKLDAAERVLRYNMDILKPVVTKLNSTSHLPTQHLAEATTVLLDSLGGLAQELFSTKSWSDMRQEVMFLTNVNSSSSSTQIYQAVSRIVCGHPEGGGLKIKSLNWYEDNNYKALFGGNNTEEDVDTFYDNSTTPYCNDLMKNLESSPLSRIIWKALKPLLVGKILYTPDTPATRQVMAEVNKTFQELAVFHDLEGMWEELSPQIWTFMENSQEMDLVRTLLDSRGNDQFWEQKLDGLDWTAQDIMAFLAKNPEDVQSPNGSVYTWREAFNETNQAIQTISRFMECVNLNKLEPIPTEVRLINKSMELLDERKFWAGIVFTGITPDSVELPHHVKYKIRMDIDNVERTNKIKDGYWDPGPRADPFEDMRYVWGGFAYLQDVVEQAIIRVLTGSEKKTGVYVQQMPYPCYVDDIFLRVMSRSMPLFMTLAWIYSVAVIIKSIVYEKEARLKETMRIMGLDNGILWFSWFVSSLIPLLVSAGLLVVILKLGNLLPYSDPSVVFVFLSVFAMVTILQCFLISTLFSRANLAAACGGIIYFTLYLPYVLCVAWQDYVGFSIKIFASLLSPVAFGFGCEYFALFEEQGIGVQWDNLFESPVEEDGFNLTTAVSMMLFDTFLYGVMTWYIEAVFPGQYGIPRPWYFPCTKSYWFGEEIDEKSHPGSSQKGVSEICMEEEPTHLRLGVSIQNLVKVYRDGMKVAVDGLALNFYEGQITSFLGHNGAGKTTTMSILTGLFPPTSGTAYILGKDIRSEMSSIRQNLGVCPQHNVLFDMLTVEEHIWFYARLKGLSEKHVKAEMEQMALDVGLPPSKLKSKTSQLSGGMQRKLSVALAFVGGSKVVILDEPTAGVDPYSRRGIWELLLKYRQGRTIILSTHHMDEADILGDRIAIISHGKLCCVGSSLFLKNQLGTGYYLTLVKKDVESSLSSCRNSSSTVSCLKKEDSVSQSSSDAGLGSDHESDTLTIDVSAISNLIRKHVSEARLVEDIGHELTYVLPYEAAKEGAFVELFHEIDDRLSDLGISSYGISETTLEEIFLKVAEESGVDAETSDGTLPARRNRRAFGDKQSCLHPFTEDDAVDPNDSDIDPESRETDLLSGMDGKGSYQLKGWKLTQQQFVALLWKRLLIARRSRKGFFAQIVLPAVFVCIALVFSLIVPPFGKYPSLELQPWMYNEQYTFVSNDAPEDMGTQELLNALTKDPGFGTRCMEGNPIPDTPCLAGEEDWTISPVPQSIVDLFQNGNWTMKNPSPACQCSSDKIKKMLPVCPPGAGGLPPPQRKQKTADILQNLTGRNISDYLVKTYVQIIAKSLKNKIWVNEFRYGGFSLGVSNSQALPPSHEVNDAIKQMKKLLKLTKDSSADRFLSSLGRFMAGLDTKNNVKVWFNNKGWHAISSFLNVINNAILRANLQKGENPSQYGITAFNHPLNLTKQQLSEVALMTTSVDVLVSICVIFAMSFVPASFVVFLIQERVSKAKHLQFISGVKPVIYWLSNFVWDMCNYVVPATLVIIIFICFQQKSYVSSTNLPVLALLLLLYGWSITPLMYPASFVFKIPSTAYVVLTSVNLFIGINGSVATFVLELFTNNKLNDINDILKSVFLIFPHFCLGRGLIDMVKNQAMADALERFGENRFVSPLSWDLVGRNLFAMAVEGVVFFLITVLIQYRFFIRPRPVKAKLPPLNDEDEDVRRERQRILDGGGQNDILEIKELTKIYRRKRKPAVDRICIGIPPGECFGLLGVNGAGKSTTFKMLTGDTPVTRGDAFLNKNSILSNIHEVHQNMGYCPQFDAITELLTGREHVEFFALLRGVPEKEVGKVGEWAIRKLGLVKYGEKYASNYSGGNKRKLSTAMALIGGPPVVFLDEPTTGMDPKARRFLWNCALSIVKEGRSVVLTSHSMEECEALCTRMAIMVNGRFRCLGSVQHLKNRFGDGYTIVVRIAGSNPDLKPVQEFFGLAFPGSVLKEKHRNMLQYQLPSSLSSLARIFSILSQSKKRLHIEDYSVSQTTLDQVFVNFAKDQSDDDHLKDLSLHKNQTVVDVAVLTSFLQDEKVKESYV
Procedure, shortened: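 Ex vivo serum efflux. J774 macrophages were labeled with [3H]cholesterol for 24 h, then equilibrated 18 h in 0.2% BSA, with or without cpt-cAMP. Cells were incubated 4 h at 37 °C with 2% serum from peptide-dosed apoe-/- mice (60 mg/kg sc). Fractional efflux was media [3H] over total at time zero; ABCA1-dependent efflux = cAMP-treated minus untreated.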

[16] = biological target: Phospholipid-transporting ATPase ABCA1 (Mus musculus, UniProt P41233); test: Induction of ABCA1-mediated [3H]cholesterol efflux in mouse RAW 264.7 macrophages after 24 hrs
Sequence of Phospholipid-transporting ATPase ABCA1 (P41233 whole entry): as above

Mus musculus [17] = test: Decrease in HDL cholesterol level in C57/BL6 mouse at 30 mg/kg, sc after 24 hrs by FPLC; assay type: functional, organism-based; design: dose 30 mg/kg; settings: C57Bl/6; procedure, shortened: as §3
Mus musculus [18] = test: Decrease in HDL cholesterol level in C57/BL6 mouse at 100 mg/kg, sc after 24 hrs by FPLC; assay type: functional, organism-based; design: dose 100 mg/kg; settings: C57Bl/6; procedure, shortened: as §3
Mus musculus [19] = test: Induction of hypertriglyceridemia in C57/BL6 mouse at 100 mg/kg, sc by FPLC; assay type: functional, organism-based; design: dose 100 mg/kg; settings: C57Bl/6; procedure, shortened: as §3
[20] = Plasma concentration in C57/BL6 mouse at 60 mg/kg, sc after 3 hrs; assay type: ADME, organism-based, C57Bl/6; design: dose 60 mg/kg, route subcutaneous
Procedure, shortened: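 Male C57Bl/6 mice were dosed subcutaneously with peptide in 50 mM mannitol/PBS. Serum was taken by cardiac puncture, and peptide was measured by LC–MS/MS after acetonitrile protein precipitation.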

Mus musculus [21] = test: Effect on TG content in HDL in C57/BL6 mouse at 30 mg/kg, sc after 24 hrs by FPLC; assay type: functional, organism-based; design: dose 30 mg/kg; settings: C57Bl/6; procedure, shortened: as §3
Mus musculus [22] = test: Increase in VLDL cholesterol level in C57/BL6 mouse at 30 mg/kg, sc by FPLC; assay type: functional, organism-based; design: dose 30 mg/kg; settings: C57Bl/6; procedure, shortened: as §3

Compound	Activity (Mus musculus [1])	IC50 [2] [µM]	Activity (Mus musculus [3])	Activity (Plasma [4])	Activity (Mus musculus [5])	EC50 [16] [µM]	concentration at 3 h [20] [µM]	other results
CCCCCCCC[C@H](NC(=O)[C@H](CCC(=O)O)NC(=O)[C@H](CC(N)=O)NC(=O)[C@H](CC(C)C)NC(=O)[C@H](CCCCN)NC(=O)[C@H](CCC(=O)O)NC(=O)[C@H](CCCNC(=N)N)NC(=O)[C@H](Cc1ccccc1)NC(=O)[C@H](CCC(=O)O)NC(=O)[C@H](CC(=O)O)NC(=O)[C@H](CC(C)C)NC(=O)[C@@H](NC(=O)[C@@H]1CCCN1C(C)=O)C(C)C)C(=O)N[C@@H](CC(C)C)C(=O)N[C@@H](CCC(=O)O)C(=O)N[C@@H](C)C(=O)N[C@@H](CC(C)C)C(=O)N[C@@H](CCCCN)C(=O)N[C@@H](CCC(N)=O)C(=O)N[C@@H](CCCCN)C(=O)N[C@@H](CC(C)C)C(=O)N[C@@H](CCCCN)C(N)=O (Ac-PVLDEFREKLNE[Gly(octyl)]LEALKQKLK-NH2)	inactive	88	inactive	Dose-dependent effect	inactive	–	–	–
C=CCCCCC[C@H](NC(=O)[C@H](CCC(=O)O)NC(=O)[C@H](CC(N)=O)NC(=O)[C@H](CC(C)C)NC(=O)[C@H](CCCCN)NC(=O)[C@H](CCC(=O)O)NC(=O)[C@H](CCCNC(=N)N)NC(=O)[C@H](CCCCCC=C)NC(=O)[C@H](CCC(=O)O)NC(=O)[C@H](CC(=O)O)NC(=O)[C@H](CC(C)C)NC(=O)[C@@H](NC(=O)[C@@H]1CCCN1C(C)=O)C(C)C)C(=O)N[C@@H](CC(C)C)C(=O)N[C@@H](CCC(=O)O)C(=O)N[C@@H](C)C(=O)N[C@@H](CC(C)C)C(=O)N[C@@H](CCCCN)C(=O)N[C@@H](CCC(N)=O)C(=O)N[C@@H](CCCCN)C(=O)N[C@@H](CC(C)C)C(=O)N[C@@H](CCCCN)C(N)=O (Ac-PVLDE[Ala(5-hexenyl)]REKLNE[Ala(5-hexenyl)]LEALKQKLK-NH2)	inactive	60	inactive	Dose-dependent effect	inactive	0.4	124	Activity (Plasma [6]): Active; Activity (Plasma [7]): Dose-dependent effect; Activity (Mus musculus [8]): inactive; Activity (Mus musculus [9]): Active; Activity (Mus musculus [10]): inactive; Activity (Mus musculus [11]): Active; Activity (Mus musculus [12]): tde; Activity (Mus musculus [13]): Active; Activity (Mus musculus [14]): Active; Activity [15]: tde; Activity (Mus musculus [17]): Active; Activity (Mus musculus [18]): Active; Activity (Mus musculus [19]): Active; Activity (Mus musculus [21]): inactive; Activity (Mus musculus [22]): Active
CCCCCCC[C@H](NC(=O)[C@H](CCC(=O)O)NC(=O)[C@H](CC(N)=O)NC(=O)[C@H](CC(C)C)NC(=O)[C@H](CCCCN)NC(=O)[C@H](CCC(=O)O)NC(=O)[C@H](CCCNC(=N)N)NC(=O)[C@H](CCCCCCC)NC(=O)[C@H](CCC(=O)O)NC(=O)[C@H](CC(=O)O)NC(=O)[C@H](CC(C)C)NC(=O)[C@@H](NC(=O)[C@@H]1CCCN1C(C)=O)C(C)C)C(=O)N[C@@H](CC(C)C)C(=O)N[C@@H](CCC(=O)O)C(=O)N[C@@H](C)C(=O)N[C@@H](CC(C)C)C(=O)N[C@@H](CCCCN)C(=O)N[C@@H](CCC(N)=O)C(=O)N[C@@H](CCCCN)C(=O)N[C@@H](CC(C)C)C(=O)N[C@@H](CCCCN)C(N)=O (Ac-PVLDE[X1]REKLNE[X1]LEALKQKLK-NH2)	inactive	44	inactive	–	inactive	–	137	–
C=CCCCCC[C@H](NC(=O)[C@H](CCC(N)=O)NC(=O)[C@H](CCCCN)NC(=O)[C@H](CC(C)C)NC(=O)[C@H](C)NC(=O)[C@H](CCC(=O)O)NC(=O)[C@H](CC(C)C)NC(=O)[C@H](CCCCCC=C)NC(=O)[C@H](CCC(=O)O)NC(=O)[C@H](CC(N)=O)NC(=O)[C@H](CC(C)C)NC(=O)[C@H](CCCCN)NC(=O)[C@H](CCC(=O)O)NC(=O)[C@H](CCCNC(=N)N)NC(=O)[C@@H](CCCCCC=C)NC(=O)[C@H](CCC(=O)O)NC(=O)[C@H](CC(=O)O)NC(=O)[C@H](CC(C)C)NC(=O)[C@@H](NC(=O)[C@@H]1CCCN1C(C)=O)C(C)C)C(=O)N[C@@H](CC(C)C)C(=O)N[C@@H](CCCCN)C(N)=O (Ac-PVLDE[dGly(6-heptenyl)]REKLNE[Ala(5-hexenyl)]LEALKQ[Ala(5-hexenyl)]LK-NH2)	inactive	40	inactive	Dose-dependent effect	inactive	1	49	–

— ChEMBL document CHEMBL1629456, “ApoA-I mimetic peptides promote pre-β HDL formation in vivo causing remodeling of HDL and triglyceride accumulation at higher dose” (Bioorg Med Chem, 2010)
